How the values were obtained:
Poliovirus 1 = test: Antiviral activity against Poliovirus type 1 Sabin strain infected in african green monkey Vero 76 cells assessed as reduction in plaque number after 2 days by plaque reduction assay; format: functional, organism-based; details: Enterovirus C, 48 h
[1] = Cytotoxicity against mock-infected MDBK cells after 48 to 96 hrs by MTT assay; format: cell-based, Bos taurus; details: cattle
In short: (§1)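 Mock-infected MDBK (6 × 10^5 cells/mL; MEM-E, 10% horse serum, 1 mM pyruvate) or BHK (1 × 10^6 cells/mL; MEM-E, 10% FBS) cells were incubated at 37 °C, 5% CO2 with serial dilutions from 100 µM, 1:5. Viability by MTT after 48–96 h. CC50 from linear regression against untreated controls.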

[2] = test system: Vesicular stomatitis virus; test: Antiviral activity against Vesicular stomatitis virus infected in african green monkey Vero 76 cells assessed as reduction in plaque number after 2 days by plaque reduction assay; format: functional, organism-based; details: 48 h
Yellow fever virus = test: Antiviral activity against Yellow fever virus infected in BHK21 cells assessed as inhibition of virus-induced cytopathogenicity after 3 to 4 days by MTT assay; format: functional, organism-based; details: BHK-21
Human alphaherpesvirus 1 = test: Antiviral activity against HSV1 infected in african green monkey Vero 76 cells assessed as reduction in plaque number after 3 days by plaque reduction assay; format: functional, organism-based; details: Human alphaherpesvirus 1, Vero, 72 h
[3] = Selectivity index, ratio of CC50 for african green monkey Vero 76 cells to EC50 for Respiratory syncytial virus; format: toxicity, cell-based; details: read-out: Ratio CC50/EC50
In short: (§2)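 Mock-infected Vero-76 cells were tested in parallel on the same 24-well plates as the plaque assays (seeding 4 × 10^5 cells/mL, D-MEM with FBS), with serial compound dilutions at 37 °C, 5% CO2. Viability was read after 48–96 h by crystal violet staining. CC50 by linear regression; selectivity index = Vero-76 CC50/EC50 for CVB-5 or RSV.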

Reovirus sp. = test: Antiviral activity against Reovirus type-1 infected in BHK21 cells assessed as inhibition of virus-induced cytopathogenicity after 3 to 4 days by MTT assay; format: functional, organism-based; details: BHK-21
[4] = test system: Bovine viral diarrhea virus 1; test: Antiviral activity against Bovine viral diarrhea virus infected in MDBK cells assessed as inhibition of virus-induced cytopathogenicity after 3 to 4 days by MTT assay; format: functional, organism-based; details: Bovine viral diarrhea virus isolates and strains
Vaccinia virus = test: Antiviral activity against Vaccinia Virus infected in african green monkey Vero 76 cells assessed as reduction in plaque number after 3 days by plaque reduction assay; format: functional, organism-based; details: Orthopoxvirus vaccinia, 72 h
[5] = Cytotoxicity against mock-infected BHK21 cells after 48 to 96 hrs by MTT assay; format: functional; details: Mesocricetus auratus, BHK-21; in short: as §1
[6] = test system: Human immunodeficiency virus 1; test: Antiviral activity against HIV1 infected in human MT4 cells assessed as inhibition of virus-induced cytopathogenicity after 4 days by MTT assay; format: functional, organism-based; details: Human immunodeficiency virus 1, MT4, 96 h
In short: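 MT-4 cells (1 × 10^4/well in RPMI) were infected acutely with HIV-1 IIIB, 100 CCID50 (m.o.i. 0.01), with serial dilutions from 100 µM, 1:5. After 4 days at 37 °C, protection from virus-induced cytopathogenicity was read by MTT. EC50 came from linear regression against untreated controls.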

[7] = Cytotoxicity against mock-infected human MT4 cells after 96 hrs by MTT assay; format: cell-based
In short: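 Exponentially growing MT-4 cells were seeded at 1 × 10^5 cells/mL in RPMI-1640 with 10% FBS and held at 37 °C, 5% CO2 with serial compound dilutions. Viability was read by MTT after 96 h. CC50 from linear regression against untreated controls.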

[8] = test system: Respiratory syncytial virus; test: Antiviral activity against Respiratory syncytial virus infected in african green monkey Vero 76 cells assessed as reduction in plaque number after 5 days by plaque reduction assay; format: functional, organism-based; details: human respiratory syncytial virus, 120 h
Coxsackievirus B5 = test: Antiviral activity against Coxsackievirus B5 infected in african green monkey Vero 76 cells assessed as reduction in plaque number after 3 days by plaque reduction assay; format: functional, organism-based; details: Enterovirus B, 72 h
[9] = Cytotoxicity against mock-infected african green monkey Vero 76 cells after 48 to 96 hrs by MTT assay; format: cell-based; details: chlorocebus sabaeus, mock-infected Vero 76 cells
[10] = Selectivity index, ratio of CC50 for african green monkey Vero 76 cells to EC50 for Coxsackievirus B5; format: toxicity, cell-based; details: read-out: Ratio CC50/EC50; in short: as §2

Structure (SMILES)	EC50 (Poliovirus 1) [µM]	CC50 [1] [µM]	EC50 [2] [µM]	EC50 (Yellow fever virus) [µM]	EC50 (Human alphaherpesvirus 1) [µM]	selectivity ratio [3]	EC50 (Reovirus sp.) [µM]	EC50 [4] [µM]	EC50 (Vaccinia virus) [µM]	CC50 [5] [µM]	EC50 [6] [µM]	CC50 at 96 h [7] [µM]	EC50 [8] [µM]	EC50 (Coxsackievirus B5) [µM]	CC50 [9] [µM]	selectivity ratio [10]
c1ccc(Cn2c(-c3ccccc3)nc3ccccc32)cc1	> 100	54	> 100	> 100	> 100	3.48	> 100	> 100	> 100	36	> 100	47	25	> 100	87	–
Cc1ccc2nc(-c3ccc(F)cc3)n([C@H]3CCCN4CCCC[C@H]34)c2c1	> 100	> 100	> 100	> 100	> 100	> 1.59	> 100	> 100	> 100	> 100	> 100	> 100	63	80	> 100	> 1.25
Clc1ccc2nc(-c3ccccc3)n([C@H]3CCCN4CCCC[C@H]34)c2c1	> 100	86	> 100	> 100	> 100	2	> 100	80	> 100	48	> 100	56	45	14	90	6.43
c1ccc2c(c1)Cn1c(nc3ccccc31)-c1ccccc1-2	> 100	23	> 100	> 100	> 100	8.89	> 100	> 100	> 100	20	> 100	44	9	> 100	80	–
Clc1ccc(Cc2nc3cc(Cl)c(Cl)cc3n2C[C@@H]2CCCN3CCCC[C@H]23)cc1Cl	> 100	46	> 100	> 100	> 100	> 8.33	> 100	> 100	> 100	52	> 100	9	12	9	> 100	> 11.1
Clc1cc2nc(Cc3ccc(Br)cc3)n(C[C@@H]3CCCN4CCCC[C@H]34)c2cc1Cl	> 100	58	> 100	> 100	> 100	> 11.1	> 100	> 100	> 100	70	> 100	12	9	50	> 100	> 2
Nc1ccc(Cc2nc3cc(C(F)(F)F)ccc3[nH]2)cc1	> 100	> 100	> 100	> 100	> 100	–	> 100	> 100	> 100	> 100	> 100	> 100	> 100	11	> 100	> 9.09
COc1ccc(Cc2nc3cc(Cl)c(Cl)cc3[nH]2)cc1	> 100	17	> 100	> 100	> 100	≥ 20	> 100	> 100	> 100	19	> 100	29	5	> 100	> 100	–

Reference: ChEMBL document CHEMBL3351523 (Bioorg Med Chem, 2014)
